Reference: ChEMBL document CHEMBL1649400, “Synthesis and antitumor activity of ureas containing pyrimidinyl group” (Eur J Med Chem, 2011)

Columns and labels:
Type in all cases: functional, cell-based
[1] = system: MCF7; test: Cytotoxicity against human MCF7 cells after 3 days by MTT assay; settings: MCF7, 72 h
Procedure, shortened: (§1)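 Cells grown in RPMI 1640 with 10% fetal calf serum were plated from suspension and held 12 h at 37 °C, 5% CO2. Test sample was then added and cells were cultured 3 days at 37 °C. MTT was added for 4 h at 37 °C, supernatant removed, formazan dissolved in DMSO, absorbance read at 570 nm. IC50 = concentration giving 50% growth inhibition versus untreated control.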

[2] = Cytotoxicity against human CNE2 cells after 3 days by MTT assay; settings: CNE-2, 72 h; procedure, shortened: as §1
[3] = system: MGC-803; test: Cytotoxicity against human MGC803 cells after 3 days by MTT assay; settings: MGC-803, 72 h; procedure, shortened: as §1
[4] = system: KB; test: Cytotoxicity against human KB cells after 3 days by MTT assay; settings: 72 h; procedure, shortened: as §1

Row | Compound | IC50 [1] [µM] | IC50 [2] [µM] | IC50 [3] [µM] | IC50 [4] [µM]
1 | Cc1cc(C)nc(Sc2ccc(NC(=O)Nc3ccc(OC(F)(F)F)cc3)cc2)n1 | 41.7 | 22.8 | 13.8 | 20
2 | Cc1cc(C)nc(Oc2ccc(NC(=O)Nc3ccc(OC(F)(F)F)cc3)cc2)n1 | > 50 | 30.8 | > 50 | 28.9
3 | Cc1cc(C)nc(Sc2ccc(NC(=O)Nc3ccc(F)cc3)cc2)n1 | > 50 | 34.1 | > 50 | 32.1
4 | Cc1cc(C)nc(Sc2ccc(NC(=O)Nc3ccccc3)cc2)n1 | > 50 | 22 | 40.1 | 25.7
5 | Cc1cccc(NC(=O)Nc2ccc(Sc3nc(C)cc(C)n3)cc2)c1 | 37 | > 50 | 25.3 | 47.8
6 | Cc1cc(C)nc(Oc2ccc(NC(=O)Nc3ccccc3)cc2)n1 | – | – | – | > 50
7 | COc1ccc(NC(=O)Nc2ccc(Cl)cc2Cl)cc1 | > 50 | > 50 | > 50 | > 50
8 | Cc1cc(C)nc(Sc2ccc(NC(=O)Nc3ccc(Cl)cc3Cl)cc2)n1 | > 50 | 23.2 | > 50 | 15.5
9 | Cc1cc(C)nc(Oc2ccc(NC(=O)Nc3ccc(F)cc3)cc2)n1 | > 50 | 46.9 | > 50 | 48.4
10 | Cc1cc(C)nc(Sc2ccc(NC(=O)Nc3ccc(Cl)cc3)cc2)n1 | 35.3 | 13.5 | 26.1 | 10.2
11 | COc1ccc(NC(=O)Nc2ccc(Cl)cc2)cc1 | > 50 | > 50 | – | > 50
12 | Cc1cc(C)nc(Oc2ccc(NC(=O)Nc3ccc(Cl)cc3Cl)cc2)n1 | 47.8 | 38.9 | 35.4 | 31.8
13 | Cc1cccc(NC(=O)Nc2ccc(Oc3nc(C)cc(C)n3)cc2)c1 | – | – | – | > 50
14 | Cc1cc(C)nc(Oc2ccc(NC(=O)Nc3ccc(Cl)cc3)cc2)n1 | > 50 | 20.4 | > 50 | 25.4
15 | O=c1[nH]cc(F)c(=O)[nH]1 [FLUOROURACIL] | 15.2 | 13.1 | 12.6 | 11.9
